Source: ChEMBL document CHEMBL4118244, “Design, synthesis and biological evaluation of benzofuran appended benzothiazepine derivatives as inhibitors of butyrylcholinesterase and antimicrobial agents” (Bioorg Med Chem, 2018)
In brackets after ≈: the same amount, converted by molar mass. Activity calls are given as the source filed them. The rule behind the calls is not given here.

Columns and labels:
[1] = tested on: Klebsiella pneumoniae; assay: Antibacterial activity against Klebsiella pneumoniae ATCC 10031; assay type: functional
[2] = tested on: Salmonella paratyphi; assay: Antibacterial activity against Salmonella paratyphi A serotype ATCC 5702; assay type: functional; details: Salmonella enterica subsp. enterica serovar Paratyphi A
[3] = tested on: Pseudomonas aeruginosa; assay: Antibacterial activity against Pseudomonas aeruginosa ATCC 27853 assessed as diameter of inhibition zone at 200 ug per disc after 24 hrs by agar disc diffusion method; assay type: functional; details: ATCC 27853, 24 h, read-out: DIZ
How it was run: (§1)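 Agar disc diffusion. Compounds at 20 mg mL⁻¹ in DMSO, filter-sterilised. 100 µL of 10⁸ CFU mL⁻¹ bacteria spread on nutrient agar. 6 mm discs carried 10 µl (200 µg per disc), with DMSO discs as negative control. Incubation 24 h at 37 °C. Read-out is inhibition zone diameter, mean of 3 repeats (±1 mm).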

[4] = tested on: Bacillus spizizenii; assay: Antibacterial activity against Bacillus subtilis ATCC 6633; assay type: functional
[5] = tested on: Escherichia coli; assay: Antibacterial activity against Escherichia coli ATCC 10536; assay type: functional
[6] = tested on: Proteus vulgaris; assay: Antibacterial activity against Proteus vulgaris PTCC 1182 assessed as diameter of inhibition zone at 200 ug per disc after 24 hrs by agar disc diffusion method; assay type: functional; details: PTCC 1182, 24 h, read-out: DIZ; how it was run: as §1
[7] = tested on: Klebsiella pneumoniae; assay: Antibacterial activity against Klebsiella pneumoniae ATCC 10031 assessed as diameter of inhibition zone at 200 ug per disc after 24 hrs by agar disc diffusion method; assay type: functional; details: ATCC 10031, 24 h, read-out: DIZ; how it was run: as §1
[8] = tested on: Aspergillus niger; assay: Antifungal activity against Aspergillus niger ATCC 16404 assessed as diameter of inhibition zone at 200 ug per disc after 72 hrs by agar disc diffusion method; assay type: functional; details: ATCC 16404, 72 h, read-out: DIZ
How it was run: (§2)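 Agar disc diffusion against mold. Compounds at 20 mg mL⁻¹ in DMSO, filter-sterilised. 6 mm discs carried 10 µl (200 µg per disc), with DMSO discs as negative control. Incubation 72 h at 30 °C. Read-out is growth inhibition zone diameter, mean of 3 repeats (±1 mm).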

[9] = tested on: Shigella dysenteriae; assay: Antibacterial activity against Shigella dysenteriae PTCC 1188 assessed as diameter of inhibition zone at 200 ug per disc after 24 hrs by agar disc diffusion method; assay type: functional; details: PTCC 1188, 24 h, read-out: DIZ; how it was run: as §1
[10] = tested on: Bacillus spizizenii; assay: Antibacterial activity against Bacillus subtilis ATCC 6633 assessed as diameter of inhibition zone at 200 ug per disc after 24 hrs by agar disc diffusion method; assay type: functional; details: ATCC 6633, 24 h, read-out: DIZ; how it was run: as §1
[11] = tested on: Aspergillus brasiliensis; assay: Antifungal activity against Aspergillus brasiliensis PTCC 5011; assay type: functional
[12] = target: Cholinesterase (Equus caballus, UniProt P81908); assay: Inhibition of equine serum BChE using butyrylthiocholine iodide as substrate pretreated for 15 mins followed by substrate addition measured for 6 mins by Ellman's method; details: read-out: IC50
How it was run: (§3)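 Ellman spectrophotometric assay in 0.1 M phosphate buffer pH 8.0 with DTNB, 25 °C. AChE (electric eel, Type V-S) or BChE was preincubated 15 min with compound before adding acetylthiocholine iodide or butyrylthiocholine iodide, respectively. Absorbance change at 412 nm was read for 6 min. Five concentrations were tested in triplicate, corrected by a nonenzymatic blank, with a no-inhibitor reference.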

[13] = tested on: Staphylococcus epidermidis; assay: Antibacterial activity against Staphylococcus epidermidis ATCC 12228 assessed as diameter of inhibition zone at 200 ug per disc after 24 hrs by agar disc diffusion method; assay type: functional; details: ATCC 12228, 24 h, read-out: DIZ; how it was run: as §1
[14] = tested on: Aspergillus brasiliensis; assay: Antifungal activity against Aspergillus brasiliensis PTCC 5011 assessed as diameter of inhibition zone at 200 ug per disc after 72 hrs by agar disc diffusion method; assay type: functional; details: PTCC 5011, 72 h, read-out: DIZ; how it was run: as §2
[15] = tested on: Staphylococcus aureus; assay: Antibacterial activity against Staphylococcus aureus ATCC 29737 assessed as diameter of inhibition zone at 200 ug per disc after 24 hrs by agar disc diffusion method; assay type: functional; details: ATCC 29737, 24 h, read-out: DIZ; how it was run: as §1
[16] = target: Acetylcholinesterase (Electrophorus electricus) (UniProt O42275); assay: Inhibition of electric eel AChE using acetylthiocholine iodide as substrate pretreated for 15 mins followed by substrate addition measured for 6 mins by Ellman's method; how it was run: as §3
[17] = tested on: Escherichia coli; assay: Antibacterial activity against Escherichia coli ATCC 10536 assessed as diameter of inhibition zone at 200 ug per disc after 24 hrs by agar disc diffusion method; assay type: functional; details: ATCC 10536, 24 h, read-out: DIZ; how it was run: as §1
[18] = tested on: Aspergillus niger; assay: Antifungal activity against Aspergillus niger ATCC 16404; assay type: functional
[19] = tested on: Staphylococcus aureus; assay: Antibacterial activity against Staphylococcus aureus ATCC 29737; assay type: functional
[20] = tested on: Proteus vulgaris; assay: Antibacterial activity against Proteus vulgaris PTCC 1182; assay type: functional
[21] = tested on: Candida albicans; assay: Antifungal activity against Candida albicans ATCC 10231 assessed as diameter of inhibition zone at 200 ug per disc after 48 hrs by agar disc diffusion method; assay type: functional; details: ATCC 10231, 48 h, read-out: DIZ
How it was run: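 Yeast tested by agar disc diffusion. Compounds at 20 mg mL⁻¹ in DMSO, filter-sterilised. 6 mm discs carried 10 µl (200 µg per disc), with DMSO discs as negative control. Incubation 48 h at 30 °C. Zone diameter was averaged over 3 repeats (±1 mm).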

[22] = tested on: Salmonella paratyphi; assay: Antibacterial activity against Salmonella paratyphi A serotype ATCC 5702 assessed as diameter of inhibition zone at 200 ug per disc after 24 hrs by agar disc diffusion method; assay type: functional, Salmonella enterica subsp. enterica serovar Paratyphi A; details: Salmonella enterica, ATCC 5702, 24 h; read-out: DIZ; how it was run: as §1
[23] = tested on: Candida albicans; assay: Antifungal activity against Candida albicans ATCC 10231; assay type: functional
[24] = tested on: Staphylococcus epidermidis; assay: Antibacterial activity against Staphylococcus epidermidis ATCC 12228; assay type: functional
[25] = tested on: Shigella dysenteriae; assay: Antibacterial activity against Shigella dysenteriae PTCC 1188; assay type: functional
[26] = tested on: Pseudomonas aeruginosa; assay: Antibacterial activity against Pseudomonas aeruginosa ATCC 27853; assay type: functional

Sequence of Acetylcholinesterase (Electrophorus electricus) (O42275 24-633 limits assumed): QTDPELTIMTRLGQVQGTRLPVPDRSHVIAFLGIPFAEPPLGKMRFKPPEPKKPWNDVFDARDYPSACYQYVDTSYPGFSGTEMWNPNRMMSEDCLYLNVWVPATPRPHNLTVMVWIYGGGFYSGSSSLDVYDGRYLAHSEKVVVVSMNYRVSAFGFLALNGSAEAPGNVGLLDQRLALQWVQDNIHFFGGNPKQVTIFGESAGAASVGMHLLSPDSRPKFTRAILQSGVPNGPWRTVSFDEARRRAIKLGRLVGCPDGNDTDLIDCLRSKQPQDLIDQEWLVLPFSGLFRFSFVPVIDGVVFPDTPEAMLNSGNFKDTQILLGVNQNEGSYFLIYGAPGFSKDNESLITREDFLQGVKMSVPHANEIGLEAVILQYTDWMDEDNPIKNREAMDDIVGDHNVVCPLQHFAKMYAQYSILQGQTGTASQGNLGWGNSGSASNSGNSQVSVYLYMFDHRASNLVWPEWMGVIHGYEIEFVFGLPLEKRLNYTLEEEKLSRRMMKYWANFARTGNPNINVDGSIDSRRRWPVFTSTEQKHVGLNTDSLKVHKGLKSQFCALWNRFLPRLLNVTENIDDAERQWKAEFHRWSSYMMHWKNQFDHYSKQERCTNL
Sequence of Cholinesterase (P81908 whole entry): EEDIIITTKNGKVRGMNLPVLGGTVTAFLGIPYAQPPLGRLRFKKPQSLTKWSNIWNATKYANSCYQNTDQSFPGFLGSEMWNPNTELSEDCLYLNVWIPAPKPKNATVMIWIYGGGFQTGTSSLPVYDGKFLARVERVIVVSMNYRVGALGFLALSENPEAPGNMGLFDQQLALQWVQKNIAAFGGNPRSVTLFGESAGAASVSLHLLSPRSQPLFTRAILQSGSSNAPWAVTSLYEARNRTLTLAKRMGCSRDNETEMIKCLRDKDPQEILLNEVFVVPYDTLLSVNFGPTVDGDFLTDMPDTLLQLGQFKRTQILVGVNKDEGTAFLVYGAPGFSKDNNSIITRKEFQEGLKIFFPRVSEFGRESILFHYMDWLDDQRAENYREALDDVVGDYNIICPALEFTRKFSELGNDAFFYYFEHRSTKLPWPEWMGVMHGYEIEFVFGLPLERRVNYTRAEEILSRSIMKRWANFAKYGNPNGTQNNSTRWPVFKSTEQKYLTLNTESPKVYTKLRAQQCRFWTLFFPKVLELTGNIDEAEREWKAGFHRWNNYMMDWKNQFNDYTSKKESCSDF

Q: Which MIC [1] does the source give for `Brc1ccc2oc(C3=Nc4ccccc4SC(c4cccc5ccccc45)C3)cc2c1` (stereo unspecified) here?
A: Its MIC is “inactive”.

Q: And the MIC [2]?
A: The MIC was “inactive”.

Q: And the zone of inhibition at 200 µg/disc [3]?
A: Its zone of inhibition at 200 µg/disc is less than 6 mm.

Q: What about the MIC [4] of the same molecule?
A: Its MIC is 5 µg/mL (≈ 10.3 µM).

Q: What about the MIC [5] of the same molecule?
A: Its MIC is “inactive”.

Q: What about the zone of inhibition at 200 µg/disc [6] of the same molecule?
A: Its zone of inhibition at 200 µg/disc is 19 mm.

Q: And the zone of inhibition at 200 µg/disc [7]?
A: The zone of inhibition at 200 µg/disc was less than 6 mm.

Q: And the zone of inhibition at 200 µg/disc [8]?
A: The zone of inhibition at 200 µg/disc was less than 6 mm.

Q: What about the zone of inhibition at 200 µg/disc [9] of the same molecule?
A: Its zone of inhibition at 200 µg/disc is 14 mm.

Q: And the zone of inhibition at 200 µg/disc [10]?
A: Its zone of inhibition at 200 µg/disc is 12 mm.

Q: And the MIC [11]?
A: Its MIC is “inactive”.

Q: And the IC50 [12]?
A: The IC50 was 17 µM.

Q: What about the zone of inhibition at 200 µg/disc [13] of the same molecule?
A: The zone of inhibition at 200 µg/disc was less than 6 mm.

Q: And the zone of inhibition at 200 µg/disc [14]?
A: The zone of inhibition at 200 µg/disc was less than 6 mm.

Q: What about the zone of inhibition at 200 µg/disc [15] of the same molecule?
A: Its zone of inhibition at 200 µg/disc is 10 mm.

Q: And the inhibition [16]?
A: Its inhibition is “inactive”.

Q: And the zone of inhibition at 200 µg/disc [17]?
A: The zone of inhibition at 200 µg/disc was less than 6 mm.

Q: And the MIC [18]?
A: The MIC was “inactive”.

Q: And the MIC [19]?
A: The MIC was 5 µg/mL (≈ 10.3 µM).

Q: What about the MIC [20] of the same molecule?
A: The MIC was 12.5 µg/mL (≈ 25.8 µM).

Q: What about the zone of inhibition at 200 µg/disc [21] of the same molecule?
A: Its zone of inhibition at 200 µg/disc is 14 mm.

Q: What about the zone of inhibition at 200 µg/disc [22] of the same molecule?
A: Its zone of inhibition at 200 µg/disc is less than 6 mm.

Q: And the MIC [23]?
A: Its MIC is 25 µg/mL (≈ 51.6 µM).

Q: What about the MIC [24] of the same molecule?
A: Its MIC is “inactive”.

Q: And the MIC [25]?
A: The MIC was 50 µg/mL (≈ 103 µM).

Q: What about the MIC [26] of the same molecule?
A: The MIC was “inactive”.
